Results as given in ChEMBL document CHEMBL3804761, “Synthesis of a stable and orally bioavailable englerin analogue” (Bioorg Med Chem Lett, 2016).
Calls of active or inactive are those of the source. No cut-off for these calls is given here.

Key:
[1] = Growth inhibition of human OVCAR3 cells assessed as cell growth at 10 uM incubated for 48 hrs by sulforhodamine B assay relative to control; assay type: functional; conditions: OVCAR-3, 48 h, read-out: Activity
Outline: (§1)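 Run in the standard NCI 60-cell-line screen. Cells were exposed to drug for two days, and the read-out was sulforhodamine B staining. Compound was tested at a single final concentration of 10 µM in every line, and results are reported as growth percent.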

[2] = Growth inhibition of human OVCAR8 cells incubated for 48 hrs by sulforhodamine B assay; assay type: functional; conditions: OVCAR-8, 48 h; for TGI: read-out: pTGI (converted)
Outline: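 NCI 60-cell-line panel, standard protocol. Cells exposed to compound for two days, growth read by sulforhodamine B staining. Tested at five 10-fold dilutions, top concentration 100 µM, to give dose-response curves.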

[3] = molecular target: Protein kinase C (PKC) (Homo sapiens) (UniProt O94806+P41743+P17252+P05129+Q05655+P05771+Q05513+Q02156+P24723+Q15139+Q04759); test: Activation of PKC in human 786-0 cells at 1 uM; assay type: cell-based
EKVX [4] = test: Growth inhibition of human EKVX cells assessed as cell growth at 10 uM incubated for 48 hrs by sulforhodamine B assay relative to control; assay type: functional; conditions: read-out: Activity; outline: as §1
[5] = Plasma concentration in mouse at 20 mg/kg, po administered through gavage after 4 hrs by LC-MS/MS analysis; assay type: ADME, organism-based
Outline: (§2)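 Ten mice given 20 mg/kg by oral gavage in Labrasol (20 mg/mL solution). Two mice sacrificed at each of 5 min, 15 min, 1 h, 4 h and 8 h. Plasma measured by LC-MS/MS after acetonitrile precipitation with lorazepam internal standard on a C18 UPLC column (calibration 5-500 ng/mL). Mean of two animals per time point.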

[6] = AUClast in mouse at 20 mg/kg, po administered through gavage up to 8 hrs by LC-MS/MS analysis; assay type: ADME, organism-based; parameters: time < 8 hr, dose 20 mg/kg, route oral; conditions: in vivo
Outline: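 Mice received 20 mg/kg by oral gavage as a 20 mg/mL solution in Labrasol. Two mice were sacrificed at each of 5 min, 15 min, 1 h, 4 h and 8 h, ten mice in total. Plasma was precipitated with acetonitrile containing lorazepam internal standard and analysed by C18 UPLC-MS/MS, calibrated over 5-500 ng/mL. AUClast was calculated from these time points.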

[7] = Plasma concentration in mouse at 20 mg/kg, po administered through gavage after 1 hr by LC-MS/MS analysis; assay type: ADME, organism-based; outline: as §2
[8] = Plasma concentration in mouse at 100 mg/kg, po administered through gavage after 30 mins by LC-MS/MS analysis; assay type: ADME, organism-based
Outline: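 Oral gavage to mice in Labrasol vehicle (compound dissolved directly at 20 mg/mL); dose groups 5, 10, 50 and 100 mg/kg. Plasma sampled 30 min after dosing. Analysis by HPLC-MS/MS: acetonitrile protein precipitation with lorazepam internal standard, C18 UPLC column, calibration range 5-500 ng/mL.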

[9] = Toxicity in po dosed mouse administered through gavage; assay type: organism-based; conditions: in vivo
EKVX [10] = test: Growth inhibition of human EKVX cells incubated for 48 hrs by sulforhodamine B assay; assay type: functional
Outline: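 Run in the NCI 60-cell-line protocol, with 2-day drug exposure and sulforhodamine B read-out. Dose-response testing used five 10-fold dilutions starting from a high concentration of 100 µM.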

[11] = Plasma concentration in mouse at 20 mg/kg, po administered through gavage after 8 hrs by LC-MS/MS analysis; assay type: ADME, organism-based; outline: as §2
[12] = Plasma concentration in mouse at 20 mg/kg, po administered through gavage after 0.25 hrs by LC-MS/MS analysis; assay type: ADME, organism-based; outline: as §2
[13] = Plasma concentration in mouse at 20 mg/kg, po administered through gavage after 0.083 hrs by LC-MS/MS analysis; assay type: ADME, organism-based; outline: as §2

SMILES | growth at 10 µM [1] | GI50 [2] | LC50 (concentration killing 50% of cells) [2] | TGI [2] | Activity [3] | growth at 10 µM (EKVX [4]) | concentration at 4 h [5] | AUC(0-t) at 8 h [6] | concentration at 1 h [7] | concentration at 0.5 h [8] | MTD [9] | GI50 (EKVX [10]) | CC50 (EKVX [10]; read-out: pLC50 (the source's name) (converted)) | TGI (EKVX [10]; read-out: pTGI) | concentration at 8 h [11] | concentration at 0.25 h [12] | concentration at 0.083 h [13]
C/C(=C\C(=O)O[C@H]1[C@@H]2[C@H](C)CC[C@H]2[C@]2(C)O[C@@]1(C(C)C)C[C@H]2NC(=O)CO)c1ccccc1 | 121% | 7.59 µM | > 100 µM | > 100 µM | – | – | – | – | – | – | – | – | – | – | – | – | –
CC(C)[C@@]12C[C@@H](NC(=O)CO)[C@@](C)(O1)[C@@H]1CC[C@@H](C)[C@H]1[C@@H]2OC(=O)/C=C/C1CCCCC1 | 110% | 28.2 µM | > 44.7 µM | > 44.7 µM | – | – | – | – | – | – | – | – | – | – | – | – | –
CC(C)[C@@]12C[C@@H](NC(=O)CF)[C@@](C)(O1)[C@@H]1CC[C@@H](C)[C@H]1[C@@H]2OC(=O)/C=C/c1ccccc1 | 115% | – | – | – | – | – | – | – | – | – | – | – | – | – | – | – | –
CC(C)[C@@]12C[C@@H](NC(=O)CO)[C@@](C)(O1)[C@@H]1CC[C@@H](C)[C@H]1[C@@H]2OC(=O)/C=C/c1ccccc1 | 106% | 4.79 µM | > 50.1 µM | > 50.1 µM | inactive | 69% | 59 ng/mL | 524 ng·h/mL | 73.2 ng/mL | ≤ 700 ng/mL | 50 mg/kg | 11.2 µM | > 50.1 µM | > 50.1 µM | 67.8 ng/mL | 40.7 ng/mL | 10 ng/mL
CC(C)[C@@]12C[C@@H](NC(=O)CO)[C@@](C)(O1)[C@@H]1CC[C@@H](C)[C@H]1[C@@H]2OC(=O)c1ccc2ccccc2c1 | 98.8% | 6.46 µM | 60.3 µM | 22.4 µM | – | – | – | – | – | – | – | – | – | – | – | – | –
